Measurements taken from ChEMBL document CHEMBL4513216, “Probing the Open Global Health Chemical Diversity Library for Multistage-Active Starting Points for Next-Generation Antimalarials” (ACS Infect Dis, 2020).

Assay: Toxicity liver stage against HepG2, at 10uM
Format: cell-based
Design: test concentration 10 uM, cell line HepG2-A16-CD81EGFP
Conditions: human, HepG2-A16-CD81EGFP cells; read-out: INHIBITION
In short: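 Uninfected HepG2-A16-CD81EGFP cells, 3 × 10^3 per well, 1536-well, plated on prespotted compound at 10 μM final, parasite-free screening media added to match infected plates; puromycin 10 μM positive, DMSO 0.5% negative; run in parallel with 48 h PbLuc assay at 37 °C, 5% CO2; viability by CellTiter-Glo luminescence, normalized to controls.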

Structure (SMILES) | cytotoxicity at 10 µM
CCOCCCNC(=O)NCc1c(C)nn(C)c1C | -5.28%
COc1cc(OC)cc(C(=O)Nc2ncnc3c2CCC3)c1 | -179%
O=C(NCCn1ccc(-c2ccncc2)n1)C1CC1 | -2.08%
CCN1CC[C@]2(CN(C(=O)[C@H]3CCCO3)C[C@H]2c2ccccc2)C1=O | 5.98%
O=C(C1CCOC1)N1C[C@H]2CN(c3ccccc3)C(=O)[C@H]2C1 (stereo partly specified) | -123%
Cc1cnc(N2CCCC3(COCCN(c4ccc(C)nn4)C3)C2)nc1 (stereo unspecified) | -126%
CCCN(CCC)c1ncc(S(=O)(=O)c2ccccc2)c(N)n1 | -2.26%
Cc1cc(C(=O)N(C)Cc2cccs2)nc(N2CCCCC2)n1 | 17.5%
CN(C)CC(=O)N1CCCC1c1cncc(Oc2ccc(F)cc2)n1 (stereo unspecified) | -10.9%
O=C(c1c[nH]c(=O)[nH]c1=O)N1CCCC(c2cnccn2)C1 (stereo unspecified) | -3.58%
C[C@]1(O)CN(CCC(N)=O)CC[C@@H]1Oc1cccc(F)c1 | -0.224%
Cn1nc(C2CCCNC2)c2c(C(=O)NC3CC3)cc(C3CC3)nc21 (stereo unspecified) | 14.5%
Cc1ccc(CN2CCCC23Cc2ccccc2CNC3=O)cc1 (stereo unspecified) | 8.82%
Cc1nc(CNC(=O)Nc2cc(F)ccc2N2CCN(C)CC2)no1 | -8.8%
CCc1noc(CN2CCN(C(=O)Cc3ccc(F)cc3)CC2)n1 | 10.4%
CCOc1ccccc1N(C)Cc1nccn1C | -3.83%
CN(Cc1ccc(C(=O)O)cc1)C(=O)c1sccc1OC(F)F | -6.59%
O=C(CCC1CCCO1)NCCN1CCCCC1 (stereo unspecified) | -3.79%
CN(c1ncc(S(N)(=O)=O)s1)C1CCC1 | 4.13%
CC(C)c1csc(C2CCCN(C(=O)c3ccc(=O)n(C)c3)C2)n1 (stereo unspecified) | -48.2%
Cc1cccc(C(=O)N2CCN(C)CC2)c1NC(=O)c1ccncc1 | -10.8%
Cc1n[nH]c(NC(=O)c2ccc(COCC(F)(F)F)cc2)c1C | -0.81%
Cc1ccc(C(NC(=O)C2CC2)c2cccc(S(C)(=O)=O)c2)cc1 (stereo unspecified) | -9.8%

Structure (SMILES) | cytotoxicity at 10 µM
CC(C)(C)c1nc(CC(=O)Nc2cnccc2O)cs1 | 9.09%
C=C(C)CN1CCC(NC(=O)Nc2ccc(F)c(C(=O)NC)c2)CC1 | 5.58%
COCCNc1ccccc1CNC(=O)NCc1cnc(C)s1 | 10.6%
CCc1noc(CS(=O)(=O)Cc2ccccc2Cl)n1 | -6.75%
O=C(c1ccc2nccn2c1)N1CCCC1c1noc(C2CC2)n1 (stereo unspecified) | -4.68%
O=C(CN1CCOC(c2ccc(Cl)s2)C1)NCc1ccco1 (stereo unspecified) | -3.09%
CN(C)c1ccc(NC(=O)C2CN(Cc3ccccc3)CCO2)cn1 (stereo unspecified) | 4.46%
CN(C)c1cc(CNCc2cccc3c2OCCO3)ccn1 | 3.57%
COCCNC(=O)CN(C)Cc1ccc(F)cc1Cl | -1.02%
Cc1cc(CNC(=O)NCc2ccccc2N2CCOCC2)no1 | 1.15%
O=C(Nc1nnc[nH]1)C(c1cccc(F)c1)N1CCOCC1 (stereo unspecified) | -9.07%
CNC(=O)CS(=O)(=O)Cc1ccc(OC)c(F)c1 | -6.7%
NC(=O)CCSCc1ccc(Br)c(F)c1 | -4.81%
CN(Cc1ccccc1)CC(C)(C)NC(=O)c1ccc(C(N)=O)cn1 | -0.616%
O=S1(=O)CCC(CNS(=O)(=O)N2CCc3ccccc3C2)C1 (stereo unspecified) | -10.7%
COc1ccc(CN2CCC(C(N)=O)CC2)cc1SC(F)(F)F | -20.3%
CN(Cc1nnc2n1CCC2)S(=O)(=O)c1ccc(Br)cc1Cl | -6.08%
CCC(=O)NC1CCCN(C(=O)Nc2cc(-c3ccccc3)on2)C1 (stereo unspecified) | 6.64%
CCC1CN(CC(=O)NCCC#N)CCO1 (stereo unspecified) | 2.28%
N#Cc1ccnc(SCC2CN=C(N3CCOCC3)S2)c1 (stereo unspecified) | -22.9%
CN(Cc1ccc([S+](C)[O-])cc1)c1cncc(Cl)n1 (stereo unspecified) | -10.6%
Cc1cccc(C(C)CNC(=O)N2CCC3(C2)OCCO3)c1 (stereo unspecified) | 16.1%
COc1cc(C)c(NC(=O)NCCn2cccc2)cc1OC | 0.414%

Structure (SMILES) | cytotoxicity at 10 µM
Cc1ccc(F)c(N2CCCC(Nc3nccn4cnnc34)C2=O)c1 (stereo unspecified) | -0.115%
Cc1nnc(NCC2(c3ccc(Cl)cc3Cl)CCOCC2)c(C#N)c1C | 1.98%
CN1CC[C@]2(CN(CC3CC3)C[C@H]2c2ccccc2)C1=O | 3.15%
COCC1c2nnn(C)c2CCN1C(=O)COc1ccccc1OC (stereo unspecified) | -105%
COCC1c2nnn(C)c2CCN1C(=O)CCc1cccc(OC)c1 (stereo unspecified) | -90.4%
CCN1C[C@H]2CCN(C(=O)Cc3cccc(OC)c3)CC[C@H]2S1(=O)=O | 9.86%
O=C1CCCN1Cc1nnc2n1CCCN(C(=O)c1ccc[nH]1)C2 | -107%
COc1cc(F)ccc1CC(=O)N1CC[C@H]2C(=O)NCCO[C@H]2C1 | -108%
COCc1cnc2n1CCN(C(=O)c1oc3ccccc3c1C)C2C (stereo unspecified) | -104%
CCOCc1cnc2n1CCN(C(=O)c1cccc3c1OCCO3)C2C (stereo unspecified) | -98.2%
c1cc(CN2CCOCC3(CCN(C4CCOCC4)C3)C2)ccn1 (stereo unspecified) | 0.866%
O=C1NC2(CCNCC2)CC1c1cccnc1 (stereo unspecified) | 1.77%
CNCC[C@H]1CC(C)(C)Oc2ccc(C)cc21 | 0.526%
CC(C)N(C)C(=O)C1CCC(=O)N(CCc2cccc(F)c2)C1 (stereo unspecified) | -4.57%
Cc1csc(N2CCN(C3CCc4ccccc4C3)CC2)n1 (stereo unspecified) | 2.01%
CCc1nc2c(c(N3CCOCC3)n1)CCN(C(=O)c1ccon1)CC2 | 10.6%
CC(C)N(C(=O)N1CCn2cncc2C1)C(C)C | -12.3%
CS(=O)(=O)N1CC[C@]2(O)CCN(c3cc(C#N)ccn3)C[C@@H]2C1 | 6.36%
CCCC(C)NC1CCN(c2ccc(-n3ccnc3C)cc2)CC1 (stereo unspecified) | -3.67%
C=C(C)COc1cccc(C(=O)NC(C)c2nnn[nH]2)c1 (stereo unspecified) | -8.32%
O=c1cc(N2CCCC2)cnn1CCc1cccc(F)c1 | -12.8%
COc1ccc(Cc2noc(-c3ccc(NC(C)CO)nc3)n2)cc1 (stereo unspecified) | -3.06%
CCN(Cc1ccncc1)C(=O)c1cc(C)c(C)c(S(N)(=O)=O)c1 | -2.33%

Structure (SMILES) | cytotoxicity at 10 µM
CC(C)(O)CCc1ccc(C(=O)N2CCN(CC(F)(F)F)CC2)cc1 | 6.16%
O=C(CCN1CCCC1)N1CC[C@@H](c2ccc3ccccc3c2)[C@H](O)C1 | 2.97%
CC(Cn1cnc2cn(C)nc2c1=O)Oc1cccnc1 (stereo unspecified) | -11.7%
CCCc1nc(N(C)CCN2CCCCCC2)c2cnn(C)c2n1 | 3.22%
O=C1CC[C@@H](C(=O)N2CCc3[nH]nc(COc4cccc(Cl)c4)c3C2)N1 | -52.1%
O=C(CO)N1CC[C@@H](N2CCN(c3ccccc3F)CC2)[C@H](O)C1 | -46%
CN(CCCc1cnn(C)c1)Cc1cc2n(n1)CCNC2 | 11.1%
O=C(O)C(c1ccc(Cl)c(F)c1)N1CCN(Cc2ccccn2)CC1 (stereo unspecified) | 8.09%
CCCc1nnc(N[C@H](C)c2ccc(OC)cc2)o1 | -19.9%
COc1ccc(C(C)C)cc1C1CC(=O)NCc2nc(N(C)C)sc21 (stereo unspecified) | -1.22%
O=C(Nc1ccccc1Cl)N1CCN(CC2CC2)[C@@H]2CS(=O)(=O)C[C@@H]21 | 2.72%
CN(C)CC1(O)CCCN(C(=O)Cc2ccc(Cl)c(Cl)c2)C1 (stereo unspecified) | 0.355%
Cn1ncc(NC(=O)Cn2ccc(-c3ccc(F)cc3)n2)n1 | 1.05%
CC(C)[C@H]1COC(=O)N1CC(=O)N1CCCN(C(=O)c2ccoc2)CC1 | 3.38%
O=c1[nH]c(NC2CCCC2)nc2nccc(-c3cccs3)c12 | -18.1%
CC(C)CN1CCC(NCCNc2cccnc2)CC1 | -5.25%
CCC(C)N(Cc1cccnc1)Cc1ccc2c(c1)OCCO2 (stereo unspecified) | -2.83%
Cc1cc(N2CCN(Cc3ccc(-c4cc[nH]n4)o3)CC2)cc(C)n1 | 2.17%
CCn1cc(-c2cc(C(F)F)n3nc(CC(=O)O)nc3n2)cn1 | -9.49%
O=C(c1csc(C2CC2)n1)N1CCCCC1Cn1cccn1 (stereo unspecified) | 0.745%
CCCc1nc(C)c(C(=O)NCCn2nc3ccccn3c2=O)s1 | -10.1%
CN1CCCN(C(=O)NCc2cccnc2-n2cccn2)CC1 | -17.9%
COc1ccc(CNc2cnn(C)c(=O)c2Cl)cc1 | -3.45%

Structure (SMILES) | cytotoxicity at 10 µM
c1cnnc(N2CCCC2CNc2ncnc3ccsc23)c1 (stereo unspecified) | -8.87%
CNC(=O)C1CCN(CC(=O)Nc2cc(C(C)C)no2)CC1 | -8.01%
CC(C)(C)c1cc(NC(=O)CN2CCCC2Cn2cccn2)on1 (stereo unspecified) | -15.3%
COc1c(CNCCNC(=O)c2ccc(C)cc2)c(C)nn1C | -3.39%
CC1CN(CC(=O)Nc2cccnc2)CCN1c1nccs1 (stereo unspecified) | -3.59%
Cc1cnn(CCNCC(O)COc2c(C)ccc(C)c2C)c1 (stereo unspecified) | -8.78%
Cc1ccoc1C(=O)NC1CCN(Cc2cccc3c2OCCO3)CC1 | 1.18%
CCc1n[nH]c(C2CN(C(=O)Cn3ccccc3=O)CCO2)n1 (stereo unspecified) | -0.746%
CCn1cnnc1C1CCN(C(=O)COc2ccccc2)CC1 | 1.3%
O=C(Nc1nc2c(s1)CNCC2)C1CC1 | -0.0154%
CCOC(=O)N1CCN(c2nc(NC3CC3)c3ccccc3n2)CC1 | -0.529%
Cn1cc(C(=O)NCc2cn3c(n2)CN(Cc2ccccn2)CC3)cn1 | -13.7%
CN(C)C(=O)NCc1ncn2c1CN(Cc1cccs1)CCC2 | 8.07%
Cc1cnc(N2CCOC3(CCCN(C)C3)C2)nc1 (stereo unspecified) | 8.25%
Cc1cccc(COC[C@@]23CCC[C@@H]2CN(S(=O)(=O)N(C)C)C3)n1 | -6.87%
CC[C@@H]1N(Cc2ccsc2)CCC[C@]12CCC(=O)N2CCOC | 7.36%
Cc1cccc(CNC2CC3(CCN(CCO)CC3)c3ccccc32)n1 (stereo unspecified) | -110%
CCOc1c(OC)cc(C=Cc2ncc(C(=O)NC)s2)cc1OC | 1.62%
CN(C)C(=O)CN1C[C@H]2CC[C@@H](C1)N(C/C=C/c1ccc(F)cc1)C2 | -7.65%
